Experimental data pooled from the literature.
Lines come from different studies, so protocols differ.
CDK5 with p25: Cyclin-dependent kinase 5, with p25 (CDK5, Homo sapiens, UniProt Q00535)
CDK5: Cyclin-dependent kinase 5 (CDK5, Homo sapiens, UniProt Q00535)
CDK5 with p35: Cyclin-dependent kinase 5, with p35 (CDK5, Homo sapiens, UniProt Q00535)

| SMILES | target | assay | setting | measurement | result |
| --- | --- | --- | --- | --- | --- |
| CCCOc1ccc(OC)c(F)c1C(=O)c1ccc(C(=O)N[C@@H]2CNC[C@H]2NC(=O)c2ccc3[nH]ncc3c2)cc1 | CDK5 with p25 | enzyme activity, inhibitor | 0.75 µM | remaining activity | 85% |
| C[C@H](c1ccnc(Nc2nc3ccc(-c4cc(N(C)C)ncn4)cc3[nH]2)c1)N1CCN(C(=O)CC(F)(F)F)CC1 | CDK5 | cell-free assay, competition with immobilised ligand | 0.1 µM | remaining binding | 86% |
| Cc1ccc(NC(=O)c2ccc(C)c(C(F)(F)F)c2)cc1C#Cc1nn(C2CCC(O)CC2)c2ncnc(N)c12 (stereo not drawn) | CDK5 with p35 | cell-free assay | 10 µM | remaining signal | 127% |
| N#Cc1ccc(Nc2ccc3[nH]c(=O)[nH]c3c2)c(Cl)c1 | CDK5 | cell-free assay, competition with immobilised ligand | 1 µM | remaining binding | 100% |
| N#CCCc1ccc2c(c1)-c1[nH]c3ccc([N+](=O)[O-])cc3c1CC(=O)N2 | CDK5 with p35 | cell-free assay | 0.5 µM | remaining signal | 2.6% |
| NS(=O)(=O)c1cc(NC(=O)Cc2ccccc2)ccc1Oc1cccc(Cl)c1 | CDK5 | cell-free assay, competition with immobilised ligand | 1 µM | remaining binding | 61% |
| CC[C@H](C)[C@H](NC(=O)[C@H](CCC(N)=O)NC(=O)[C@H](CC(C)C)NC(=O)[C@H](CCSC)NC(=O)[C@H](CCCCN)NC(=O)[C@H](CO)NC(=O)[C@H](CO)NC(=O)[C@H](CCSC)NC(=O)[C@H](CC(C)C)NC(=O)[C@H](CC(N)=O)NC(=O)[C@@H](NC(=O)[C@@H](NC(=O)[C@H](CO)NC(=O)[C@H](CC(C)C)NC(=O)[C@H](CS)NC(=O)[C@H](CCCNC(=N)N)NC(=O)[C@H](CC(=O)O)NC(=O)[C@H](Cc1c[nH]c2ccccc12)NC(=O)[C@H](Cc1ccccc1)NC(=O)[C@H](C)NC(=O)[C@H](CCC(=O)O)NC(=O)[C@@H](N)CCCCN)C(C)C)[C@@H](C)CC)C(=O)N[C@@H](CC(N)=O)C(=O)N[C@@H](C)C(=O)O | CDK5 with p25 | enzyme activity, inhibitor, radiometric | 100 µM, 20 min | remaining activity | 59% |
| Cc1cc(NC(=O)c2cccc3cc(-c4cccc5[nH]nc(N)c45)ccc23)ccc1F | CDK5 with p35 | enzyme activity, inhibitor | 0.1 µM | activity vs control | 103% |
| COc1ccc2c(c1)O[C@@H](c1ccc(OC)c(OC)c1)C[C@H]2NC(=O)C1(c2ccc3c(c2)OC(F)(F)O3)CC1 | CDK5 | cell-free assay, competition with immobilised ligand | 1 µM | remaining binding | 100% |
| O=C1Nc2ccc(Cl)cc2C1=Cc1cc(Cl)c(O)c(Cl)c1 | CDK5 with p35 | cell-free assay | 0.5 µM | remaining signal | 94.5% |
| CC(C)CC(=O)N1CCc2nc(-c3ccc(Br)cc3)nc(N(C)Cc3ccccc3)c2C1 | CDK5 | cell-free assay, competition with immobilised ligand | 0.1 µM | remaining binding | 100% |
| Cc1ccc(C(=O)NCc2ccsc2)cc1C#Cc1cn(C(C)C)c2ncnc(N)c12 | CDK5 with p25 | enzyme activity, inhibitor | 1 µM | activity vs control | 95% |
| Oc1ccc(-c2nc(-c3ccncc3)c(-c3ccc(F)cc3)[nH]2)cc1 | CDK5 with p35 | cell-free assay | 0.5 µM | remaining signal | 97.3% |
| CS(=O)(=O)c1cc(C2(NC(=O)c3cncc4c3cnn4-c3ccc(F)cc3)CC2)ccn1 | CDK5 | cell-free assay, competition with immobilised ligand | 1 µM | remaining binding | 100% |
| Nc1nc(Nc2ccc(S(N)(=O)=O)cc2)nn1C(=O)c1c(F)cccc1F | CDK5 with p35 | cell-free assay | 0.5 µM | remaining signal | 0.212% |
| CC(C)c1ccc(NC(=O)c2cccs2)c(-c2nc3ccccc3[nH]c2=O)c1 | CDK5 with p35 | enzyme activity, inhibitor | 1 µM | activity vs control | 103% |
| O=C1NC(=O)c2cc(Nc3ccc(F)cc3)c(Nc3ccc(F)cc3)cc21 | CDK5 with p35 | cell-free assay | 0.5 µM | remaining signal | 98.5% |
| CN(C)C1CCN(CC#Cc2nn(C3CCCC3)c3nc(NCc4ccccc4)ncc23)C1 (stereo not drawn) | CDK5 with p25 | enzyme activity, inhibitor, FRET | 1 µM | inhibition | 3% |
